# Tests used:
# Mus musculus [1] = assay: In vivo antileukemic activity of CNDAC against P388 mouse leukemic cells by ip administration of dose 25 (mg/kg/day); format: functional
# How it was run: (§1)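 Female CDF1 mice, 6 weeks old (n = 6), implanted ip with 1×10^6 viable P388 cells maintained by weekly ip passage in DBA/2 mice. Drug in saline (0.1 mL/10 g body weight) given ip on days 1–5. T/C is treated vs untreated median survival time. Weight change is day 7 minus day 1 average.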
# WiDr [2] = assay: In Vitro cell growth inhibitory activity of CNDAC against Human Colon Carcinoma WiDr 5*10e2 cells on 48-h exposure; format: functional, cell-based
# How it was run: (§2)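 MTT assay. Cells seeded (WiDr 5×10^2, SBC-5 2.5×10^2, MKN-74 1×10^3 per well), 24 h preincubation at 37 °C, 5% CO2. Graded drug concentrations added in tetraplicate for 20 min or 48 h, then washed three times with medium and cultured to 6 days from drug addition. MTT 1 mg/mL for 4 h, DMSO solubilization, A540. IC50 read graphically from dose-response curve.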
# Mus musculus [3] = assay: In vivo antileukemic activity of CNDAC against P388 mouse leukemic cells by ip administration of dose 50 (mg/kg/day); format: functional; how it was run: as §1
# Mus musculus [4] = assay: In vivo antileukemic activity of CNDAC against P388 mouse leukemic cells by ip administration of dose 100 (mg/kg/day); format: functional; how it was run: as §1
# MKN-74 [5] = assay: In Vitro cell growth inhibitory activity of CNDAC Stomach Carcinoma MKN-74 (1*10e3) cell lines on 20-min exposure; format: functional, cell-based, Homo sapiens; how it was run: as §2
# WiDr [6] = assay: In Vitro cell growth inhibitory activity of CNDAC against Human Colon Carcinoma WiDr 5*10e2 cells on 20- min exposure; format: functional, cell-based; how it was run: as §2
# SBC-5 [7] = assay: In Vitro cell growth inhibitory activity of CNDAC against Small Cell Lung Carcinoma-5 (2.5*10e2) cells on 48-h exposure; format: functional, cell-based, Homo sapiens; how it was run: as §2
# SBC-5 [8] = assay: In Vitro cell growth inhibitory activity of CNDAC against Small Cell Lung Carcinoma-5 (2.5*10e2) cells on 20-min exposure; format: functional, cell-based; conditions: Homo sapiens, SBC-5, 20 min; how it was run: as §2
# MKN-74 [9] = assay: In Vitro cell growth inhibitory activity of CNDAC Stomach Carcinoma MKN-74 (1*10e3) cell lines on 48-h exposure; format: functional, cell-based, Homo sapiens; how it was run: as §2
# Mus musculus [10] = assay: In vivo antileukemic activity of CNDAC against P388 mouse leukemic cells by ip administration of dose 200 (mg/kg/day); format: functional; how it was run: as §1
# [11] = Kinetic parameter of epimerization in Tris.HCl buffer at a pH 9.0 (or )in RMPI 1640 cell culture medium containing 10%FCS; format: ADME, cell-based; conditions: rmpi 1640, pH 9
# How it was run: (§3)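 Starting nucleoside (3 mg, 0.012 mmol) in 1 mL Tris-HCl (pH 7.5–10.3; 10 mM unless salt varied to 0.01–1 M at pH 9.0) or RPMI 1640 with 10% FCS, 37 °C. Timed samples analyzed by C-18 HPLC, 2.5% aqueous MeOH, 254 nm; peak areas corrected by ε. Rate constants k12, k21, k13, k23 obtained by nonlinear least-squares fit to compartment model; t1/2 reported.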
# [12] = Kinetic parameter of epimerization in Tris.HCl buffer at a pH 9.6 (or )in RMPI 1640 cell culture medium containing 10%FCS; format: ADME, cell-based; conditions: rmpi 1640, pH 9.6; how it was run: as §3
# [13] = Degradation of CNDAC at 0.1 M concentration in Tris-degrees C; format: ADME; conditions: Tris buffer; how it was run: as §3
# [14] = Degradation of CNDAC at 7.5 pH in Tris-degrees C; format: ADME; conditions: Tris buffer, pH 7.5; how it was run: as §3
# [15] = Kinetic parameter of epimerization at a salt concentration (0.1 M) of in Tris.HCl buffer(pH 9.0) and 37 degree C (or )in RMPI 1640 cell culture medium containing 10%FCS; format: ADME, cell-based; conditions: rmpi 1640, pH 9; how it was run: as §3
# [16] = Degradation of CNDAC at 9 pH in Tris-degrees C; format: ADME; conditions: Tris buffer, pH 9; how it was run: as §3
# [17] = Kinetic parameter of epimerization in Tris.HCl buffer at a pH 10.0(or )in RMPI 1640 cell culture medium containing 10%FCS; format: ADME, cell-based; conditions: rmpi 1640, pH 10; how it was run: as §3
# [18] = Kinetic parameter of epimerization at a salt concentration (1 M) of in Tris.HCl buffer(pH 9.0) and 37 degree C (or )in RMPI 1640 cell culture medium containing 10%FCS; format: ADME, cell-based; conditions: rmpi 1640, pH 9; how it was run: as §3
# [19] = Kinetic parameter of epimerization in Tris.HCl buffer at a pH 8.0 (or )in RMPI 1640 cell culture medium containing 10%FCS; format: ADME, cell-based; conditions: rmpi 1640, pH 8; how it was run: as §3
# [20] = Degradation of CNDAC at 10 pH in Tris-degrees C; format: ADME; conditions: Tris buffer, pH 10; how it was run: as §3
# [21] = Degradation of CNDAC at 1 M concentration in Tris-degrees C; format: ADME; conditions: Tris buffer; how it was run: as §3
# [22] = Kinetic parameter of epimerization in Tris.HCl buffer at a pH 10.0 (or )in RMPI 1640 cell culture medium containing 10%FCS; format: ADME, cell-based; conditions: rmpi 1640, pH 10; how it was run: as §3
# [23] = Degradation of CNDAC at 8 pH in Tris-degrees C; format: ADME; conditions: Tris buffer, pH 8; how it was run: as §3
# [24] = Kinetic parameter of epimerization in Tris.HCl buffer at a pH 7.5 (or )in RMPI 1640 cell culture medium containing 10%FCS; format: ADME, cell-based; conditions: rmpi 1640, pH 7.5; how it was run: as §3
# [25] = Kinetic parameter of epimerization at a salt concentration (0.01 M) of in Tris.HCl buffer(pH 9.0) and 37 degree C (or )in RMPI 1640 cell culture medium containing 10%FCS; format: ADME, cell-based; conditions: rmpi 1640, pH 9; how it was run: as §3
# [26] = Degradation of CNDAC at 9.6 pH in Tris-degrees C; format: ADME; conditions: Tris buffer, pH 9.6; how it was run: as §3
# [27] = Degradation of CNDAC at 0.01 M concentration in Tris-degrees C; format: ADME; conditions: Tris buffer; how it was run: as §3
smiles,measurement,setting,value
N#C[C@H]1[C@H](O)[C@@H](CO)O[C@H]1n1ccc(N)nc1=O (stereo in doubt; form 2) [TAS-109],T/C,Mus musculus [1],138%
same,Weight change,Mus musculus [1],1.6 g
same,IC50,WiDr [2]; widr,0.306 µM
same,T/C,Mus musculus [3],164%
same,Weight change,Mus musculus [3],0.9 g
same,T/C,Mus musculus [4],180%
same,Weight change,Mus musculus [4],0.7 g
same,IC50,MKN-74 [5],265 µM
same,IC50,WiDr [6],16.5 µM
same,IC50,SBC-5 [7]; sbc-5,0.367 µM
same,IC50,SBC-5 [8],7.14 µM
same,IC50,MKN-74 [9]; mkn-74,0.206 µM
same,T/C,Mus musculus [10],203%
same,Weight change,Mus musculus [10],0.9 g
N#C[C@H]1[C@H](O)[C@@H](CO)O[C@H]1n1ccc(N)nc1=O (stereo in doubt; form 1) [TAS-109],K12,[11],0.88 h⁻¹
same,K13+K23,[11],0.09 h⁻¹
same,K21,[11],0.6 h⁻¹
same,K12,[12],2.14 h⁻¹
same,K13+K23,[12],0.26 h⁻¹
same,K21,[12],1.41 h⁻¹
same,half-life,[13],30 min
same,half-life,[14],38 h
same,T/C,Mus musculus [1],300%
same,Weight change,Mus musculus [1],0.3 g
same,IC50,"WiDr [2]; Homo sapiens, WiDr, 48 h",0.157 µM
same,K12,[15],1.88 h⁻¹
same,K13+K23,[15],0.19 h⁻¹
same,K21,[15],1.16 h⁻¹
same,half-life,[16],60 min
same,T/C,Mus musculus [3],300%
same,T/C,Mus musculus [4],311%
same,K21,[17],4.07 h⁻¹
same,K12,[18],2.31 h⁻¹
same,K13+K23,[18],0.3 h⁻¹
same,K21,[18],1.35 h⁻¹
same,IC50,MKN-74 [5],24.9 µM
same,K12,[19],0.22 h⁻¹
same,K13+K23,[19],0.02 h⁻¹
same,K21,[19],0.14 h⁻¹
same,half-life,[20],8.4 min
same,half-life,[21],21 min
same,IC50,WiDr [6],16.5 µM
same,IC50,"SBC-5 [7]; Homo sapiens, SBC-5, 48 h",0.222 µM
same,K12,[22],6.18 h⁻¹
same,K13+K23,[22],0.69 h⁻¹
same,half-life,[23],240 min
same,K12,[24],0.062 h⁻¹
same,K13+K23,[24],0.009 h⁻¹
same,K21,[24],0.037 h⁻¹
same,K12,[25],0.88 h⁻¹
same,K13+K23,[25],0.09 h⁻¹
same,K21,[25],0.6 h⁻¹
same,half-life,[26],27 min
same,IC50,SBC-5 [8],7.14 µM
same,half-life,[27],60 min
same,IC50,"MKN-74 [9]; Homo sapiens, MKN-74, 48 h",0.15 µM
same,T/C,Mus musculus [10],333%
